According to ChEMBL document CHEMBL3351346, “Design, synthesis, structure-function relationship, bioconversion, and pharmacokinetic evaluation of ertapenem prodrugs” (J Med Chem, 2014):

Key:
[1] = Stability in rat plasma assessed as compound remaining at 50 uM at 37 degC after 60 mins by LC-MS/MS method; assay type: ADME, cell-free; conditions: read-out: Stability
In short: (§1)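 Prodrugs were incubated in rat or human plasma for 60 min. Disappearance of prodrug and concomitant appearance of ertapenem were followed by LC-MS/MS, and in selected cases monoesters from partial hydrolysis were also monitored. Ertapenem itself was incubated the same way as a control.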

[2] = Stability in human plasma assessed as compound remaining at 50 uM at 37 degC after 60 mins by LC-MS/MS method; assay type: ADME, cell-free; conditions: read-out: Stability; in short: as §1
[3] = Stability in pH 2.0 simulated gastric fluid assessed as compound degradation to beta-lactam ring open products at 1 uM after 60 mins by LC-MS/MS method; assay type: ADME; conditions: read-out: Drug degradation
In short: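 Incubation was in simulated gastric fluid (SGF, pH 2.0) for 60 min, with loss to the β-lactam ring-opened product measured by LC-MS/MS.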

[4] = Stability in pH 6.5 simulated gastrointestinal fluid assessed as compound remaining at 50 uM after 3 hrs by LC-MS/MS method; assay type: ADME; conditions: read-out: Stability
In short: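 Compounds at 50 μM were incubated in fasted-state simulated intestinal fluid (FaSSIF, pH 6.5) for over 3 h. Percent remaining was determined by LC-MS/MS.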

[5] = Stability in pH 7.4 phosphate buffer assessed as compound remaining at 50 uM after 3 hrs by LC-MS/MS method; assay type: physicochemical; conditions: read-out: Stability
[6] = system: Rattus norvegicus; experiment: (§2) AUC (0 to 8 hrs) in fasted Sprague-Dawley rat at 10 mg/kg dosed through intraduodenal route by LC-MS/MS method; assay type: ADME, organism-based, Plasma; set-up: time < 8 hr, dose 10 mg/kg, route intraduodenal; conditions: in vivo, other, 8 h, BLD = below limit of detection
In short: (§3)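 Prodrugs were given intraduodenally to bypass stomach acid. Plasma was sampled at intervals over 8 h, and parent prodrug, the two monoester metabolites and ertapenem were quantified by LC-MS/MS. The lower limit of quantitation was 5 nM. AUC(0–8) was used, and it differed from AUC(0–∞) by ±20%. Vehicles were 30% Captisol or 0.5% methylcellulose, as solution or suspension depending on compound.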

[7] = system: Rattus norvegicus; experiment: AUC (0 to 8 hrs) in fasted Sprague-Dawley rat assessed as ertapenem level at 10 mg/kg dosed through intraduodenal route by LC-MS/MS method; assay type: ADME, organism-based, Plasma; set-up: time < 8 hr, dose 10 mg/kg, route intraduodenal; conditions: in vivo, other; in short: as §3
[8] = system: Rattus norvegicus; experiment: Oral bioavailability in fasted Sprague-Dawley rat assessed as ertapenem level at 10 mg/kg dosed through intraduodenal route by LC-MS/MS method; assay type: ADME, organism-based; conditions: in vivo
In short: (§4)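 After intraduodenal dosing, plasma over 8 h was analysed by LC-MS/MS. Bioavailability was calculated as dose-normalized AUC of ertapenem formed from the prodrug divided by dose-normalized AUC of ertapenem dosed iv. Vehicle was 30% Captisol or 0.5% methylcellulose.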

[9] = system: Rattus norvegicus; experiment: Oral bioavailability in fasted Sprague-Dawley rat assessed as ertapenem and monoetser metabolites level at 10 mg/kg dosed through intraduodenal route by LC-MS/MS method; assay type: ADME, organism-based; conditions: in vivo
In short: (§5)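 Total absorption followed intraduodenal dosing with LC-MS/MS of plasma over 8 h. It was calculated as the combined dose-normalized AUC of circulating parent prodrug, ertapenem and two monoesters, divided by dose-normalized AUC of ertapenem given iv. Vehicle was 30% Captisol or 0.5% methylcellulose.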

[10] = system: Canis familiaris; experiment: (§6) AUC (0 to 8 hrs) in fasted Beagle dog at 10 mg/kg dosed through intraduodenal route by LC-MS/MS method; assay type: ADME, organism-based, Canis lupus familiaris, Plasma; set-up: time < 8 hr, dose 10 mg/kg, route intraduodenal; conditions: in vivo, other, 8 h, BLD = below limit of detection; in short: as §3
[11] = system: Canis familiaris; experiment: AUC (0 to 8 hrs) in fasted Beagle dog assessed as ertapenem level at 10 mg/kg dosed through intraduodenal route by LC-MS/MS method; assay type: ADME, organism-based, Canis lupus familiaris, Plasma; set-up: time < 8 hr, dose 10 mg/kg, route intraduodenal; conditions: in vivo, other; in short: as §3
[12] = system: Canis familiaris; experiment: Oral bioavailability in fasted Beagle dog assessed as ertapenem level at 10 mg/kg dosed through intraduodenal route by LC-MS/MS method; assay type: ADME, organism-based, Canis lupus familiaris; conditions: in vivo; in short: as §4
[13] = system: Canis familiaris; experiment: Oral bioavailability in fasted Beagle dog assessed as assessed as ertapenem and monoetser metabolites level at 10 mg/kg dosed through intraduodenal route by LC-MS/MS method; assay type: ADME, organism-based, Canis lupus familiaris; conditions: in vivo; in short: as §5
[14] = as §2; assay type: ADME, organism-based, Plasma; set-up: time < 8 hr, dose 10 mg/kg, route intraduodenal; conditions: Sprague-Dawley, plasma; in short: as §3
[15] = AUC (0 to 8 hrs) in fasted Beagle dog at 6.18 mg/kg dosed through intraduodenal route by LC-MS/MS method; assay type: ADME, organism-based, Canis lupus familiaris; set-up: time < 8 hr, dose 6.18 mg/kg, route intraduodenal; conditions: plasma; in short: as §3
[16] = system: Canis familiaris; experiment: AUC (0 to 8 hrs) in fasted Beagle dog assessed as ertapenem level at 6.18 mg/kg dosed through intraduodenal route by LC-MS/MS method; assay type: ADME, organism-based, Canis lupus familiaris, Plasma; set-up: time < 8 hr, dose 6.18 mg/kg, route intraduodenal; conditions: in vivo, other; in short: as §3
[17] = system: Canis familiaris; experiment: AUC (0 to 8 hrs) in fasted Beagle dog assessed as 8-OH, C-3 ester level at 6.18 mg/kg dosed through intraduodenal route by LC-MS/MS method; assay type: ADME, organism-based, Canis lupus familiaris, Plasma; set-up: time < 8 hr, dose 6.18 mg/kg, route intraduodenal; conditions: in vivo, other; in short: as §3
[18] = system: Canis familiaris; experiment: AUC (0 to 8 hrs) in fasted Beagle dog assessed as 8-OH, benzoate ester level at 6.18 mg/kg dosed through intraduodenal route by LC-MS/MS method; assay type: ADME, organism-based, Canis lupus familiaris, Plasma; set-up: time < 8 hr, dose 6.18 mg/kg, route intraduodenal; conditions: in vivo, other; in short: as §3
[19] = system: Canis familiaris; experiment: Oral bioavailability in fasted Beagle dog assessed as ertapenem level at 6.18 mg/kg dosed through intraduodenal route by LC-MS/MS method; assay type: ADME, organism-based, Canis lupus familiaris; conditions: in vivo; in short: as §4
[20] = system: Canis familiaris; experiment: Oral bioavailability in fasted Beagle dog assessed as assessed as ertapenem and monoetser metabolites level at 6.18 mg/kg dosed through intraduodenal route by LC-MS/MS method; assay type: ADME, organism-based, Canis lupus familiaris; conditions: in vivo; in short: as §5
[21] = Oral drug absorption in fasted Beagle dog at 6.18 mg/kg dosed through intraduodenal route by LC-MS/MS method; assay type: ADME, organism-based, Canis lupus familiaris; set-up: dose 6.18 mg/kg, route intraduodenal; conditions: in vivo; in short: as §5
[22] = as §6; assay type: ADME, organism-based, Canis lupus familiaris, Plasma; set-up: time < 8 hr, dose 10 mg/kg, route intraduodenal; conditions: Beagle, plasma; in short: as §3
[23] = system: Canis familiaris; experiment: AUC (0 to 8 hrs) in fasted Beagle dog assessed as 8-OH, C-3 ester level at 10 mg/kg dosed through intraduodenal route by LC-MS/MS method; assay type: ADME, organism-based, Canis lupus familiaris, Plasma; set-up: time < 8 hr, dose 10 mg/kg, route intraduodenal; conditions: in vivo, other; in short: as §3
[24] = system: Canis familiaris; experiment: AUC (0 to 8 hrs) in fasted Beagle dog assessed as 8-OH, benzoate ester level at 10 mg/kg dosed through intraduodenal route by LC-MS/MS method; assay type: ADME, organism-based, Canis lupus familiaris, Plasma; set-up: time < 8 hr, dose 10 mg/kg, route intraduodenal; conditions: in vivo, other; in short: as §3
[25] = Oral drug absorption in fasted Beagle dog at 10 mg/kg dosed through intraduodenal route by LC-MS/MS method; assay type: ADME, organism-based, Canis lupus familiaris; set-up: dose 10 mg/kg, route intraduodenal; conditions: in vivo; in short: as §5

SMILES | remaining at 1 h, 50 µM [1] [%] | remaining at 1 h, 50 µM [2] [%] | degraded at 1 h, 1 µM [3] [%] | remaining at 3 h, 50 µM [4] [%] | remaining at 3 h, 50 µM [5] [%] | AUC [6] | AUC [7] [nM·h] | F [8] [%] | F [9] [%] | AUC [11] [nM·h] | F [12] [%] | F [13] [%] | AUC(0-t) at 8 h [22] [nM·h] | further results
CC(C)OC(=O)C1=C(S[C@@H]2CN[C@H](C(=O)Nc3cccc(C(=O)OC(C)C)c3)C2)[C@H](C)[C@@H]2[C@@H]([C@@H](C)O)C(=O)N12 | 0 | 16 | > 25 | > 95 | > 95 |  | < 100 | < 0.1 | 0.1 |  |  |  |  | AUC(0-t) at 8 h [14]: 90 nM·h; AUC(0-t) at 8 h [15]: 1600 nM·h; AUC [16]: 200 nM·h; AUC [17]: 200 nM·h; AUC [18]: 300 nM·h; F [19]: 0.5%; F [20]: 5.1%; Fa [21]: 5.1%
C[C@@H](O)[C@H]1C(=O)N2C(C(=O)OCC(F)(F)F)=C(S[C@@H]3CN[C@H](C(=O)Nc4cccc(C(=O)OCC(F)(F)F)c4)C3)[C@H](C)[C@H]12 | 3 | 6 | > 25 | > 95 | > 95 | BLD | 1700 | 3 | 3 | 6700 | 10.2 | 12 | 200 | AUC [23]: 800 nM·h; AUC [24]: 200 nM·h

Now from value to compound, other results behind:

remaining at 1 h, 50 µM [1] [%] | remaining at 1 h, 50 µM [2] [%] | degraded at 1 h, 1 µM [3] [%] | remaining at 3 h, 50 µM [4] [%] | remaining at 3 h, 50 µM [5] [%] | AUC [6] | AUC [7] [nM·h] | F [8] [%] | F [9] [%] | AUC [11] [nM·h] | F [12] [%] | F [13] [%] | AUC(0-t) at 8 h [22] [nM·h] | SMILES | further results
6 | 8 | > 25 | > 95 | > 95 | BLD | 400 | 0.9 | 0.9 |  |  |  |  | CC(C)c1oc(=O)oc1COC(=O)C1=C(S[C@@H]2CN[C@H](C(=O)Nc3cccc(C(=O)OCc4oc(=O)oc4C(C)C)c3)C2)[C@H](C)[C@@H]2[C@@H]([C@@H](C)O)C(=O)N12 | 
0 | 10 | > 25 | > 95 | > 95 | BLD | 200 | 0.3 | 0.3 | 200 | 0.4 | 0.4 |  | C[C@@H](O)[C@H]1C(=O)N2C(C(=O)OCc3oc(=O)oc3C(C)(C)C)=C(S[C@@H]3CN[C@H](C(=O)Nc4cccc(C(=O)OCc5oc(=O)oc5C(C)(C)C)c4)C3)[C@H](C)[C@H]12 | AUC [10]: BLD
97 | 92 | > 25 | > 95 | > 95 |  |  |  |  |  |  | 0.1 | < 100 | CC(C)CCC[C@@H](C)[C@H]1CC[C@H]2[C@@H]3CC=C4C[C@@H](OC(=O)COC(=O)c5cccc(NC(=O)[C@@H]6C[C@H](SC7=C(C(=O)OCC(F)(F)F)N8C(=O)[C@H]([C@@H](C)O)[C@H]8[C@H]7C)CN6)c5)CC[C@]4(C)[C@H]3CC[C@]12C | AUC ([11]; BLD = below limit of detection): BLD; AUC ([23]; BLD = below limit of detection): BLD; F ([12]; BLD = below limit of detection): BLD; Fa [25]: < 0.1%
